Series [1] can be described thus: Antiproliferative activity against human HCT116 cells after 48 hrs by MTT assay. It counts as functional, cell-based. The following applies: HCT-116, 48 h. In a few lines:
(§1)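 Human cancer cells (HCT-116, HepG2 or MGC-803) incubated with compound for 48 h. Viability read by MTT assay. IC50 taken from dose-response curves. Mean ± SD of three separate assays.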
For orientation: Tetrazolium assays rely on reduction of a dye to a coloured formazan, in cell work by metabolically active cells.

The subject of series [2] is HepG2. The series is described as follows: Antiproliferative activity against human HepG2 cells after 48 hrs by MTT assay. The format is functional, cell-based. The following applies: HepG2, 48 h. In a few lines:
as §1

The nature of series [3]: Antiproliferative activity against human MGC803 cells after 48 hrs by MTT assay. The format is functional, cell-based. To be noted: MGC-803, 48 h. The method, boiled down:
as §1

A short description of series [4]: Cell cycle arrest in human MGC803 cells assessed as accumulation at G0/G1 phase at 10 uM after 24 hrs by propidium iodide staining based flow cytometric analysis (reference value: 77.59 %). It counts as functional. The following applies: MGC-803. The method, boiled down:
(§2)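 MGC-803 cells were exposed for 24 h to 0 (untreated), 10, 20 or 40 µM. The percentage of cells in each cell-cycle phase was measured by flow cytometry. Values are mean ± SD of three independent experiments, with P compared to control.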
(In general: In flow cytometry, cells or beads pass a laser one at a time.)

A short description of series [5]: Cell cycle arrest in human MGC803 cells assessed as accumulation at S phase at 10 uM after 24 hrs by propidium iodide staining based flow cytometric analysis (reference value: 20.52 %). The format is functional. To be noted: MGC-803. The method, boiled down:
as §2

The nature of series [6]: Cell cycle arrest in human MGC803 cells assessed as accumulation at G2/M phase at 10 uM after 24 hrs by propidium iodide staining based flow cytometric analysis (reference value: 1.89 %). It counts as functional. To be noted: MGC-803. In a few lines:
as §2

Series [7] can be described thus: Cell cycle arrest in human MGC803 cells assessed as accumulation at G0/G1 phase at 20 uM after 24 hrs by propidium iodide staining based flow cytometric analysis (reference value: 77.59 %). It counts as functional. The following applies: MGC-803. In a few lines:
as §2

Series [8] in a line: Cell cycle arrest in human MGC803 cells assessed as accumulation at S phase at 20 uM after 24 hrs by propidium iodide staining based flow cytometric analysis (reference value: 20.52 %). The following applies: MGC-803. It counts as functional. In a few lines: as §2
Series [9] in a line: Cell cycle arrest in human MGC803 cells assessed as accumulation at G2/M phase at 20 uM after 24 hrs by propidium iodide staining based flow cytometric analysis (reference value: 1.89 %). It counts as functional. The following applies: MGC-803. The method, boiled down:
as §2

The nature of series [10]: Cell cycle arrest in human MGC803 cells assessed as accumulation at G0/G1 phase at 40 uM after 24 hrs by propidium iodide staining based flow cytometric analysis (reference value: 77.59 %). It counts as functional. To be noted: MGC-803. The method, boiled down:
as §2

Series [11] is described as follows: Cell cycle arrest in human MGC803 cells assessed as accumulation at S phase at 40 uM after 24 hrs by propidium iodide staining based flow cytometric analysis (reference value: 20.52 %). To be noted: MGC-803. It counts as functional. In a few lines:
as §2

Series [12] can be described thus: Cell cycle arrest in human MGC803 cells assessed as accumulation at G2/M phase at 40 uM after 24 hrs by propidium iodide staining based flow cytometric analysis (reference value: 1.89 %). The format is functional. The following applies: MGC-803. The method, boiled down:
as §2

The nature of series [13]: Cell cycle arrest in human MGC803 cells assessed as accumulation at G2/M phase after 24 hrs by propidium iodide staining based flow cytometric analysis. The format is functional. To be noted: MGC-803. In a few lines: as §2
The nature of series [14]: Downregulation of cyclin A expression in human MGC803 cells after 24 hrs by Western blot analysis. The format is functional, cell-based. The following applies: MGC-803. The method, boiled down: (§3)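 MGC-803 cells were incubated for 24 h at 0, 10, 20 or 40 µM. Levels of cyclin A, cyclin B, CDK1, cdc25c and p21 were detected by Western blot with specific antibodies, with P compared to 0 µM.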
On the technique in general: A western blot detects proteins with antibodies after separation by electrophoresis.

Series [15] is described as follows: Downregulation of cyclin B expression in human MGC803 cells after 24 hrs by Western blot analysis. The format is functional, cell-based. The following applies: MGC-803. In a few lines:
as §3

The nature of series [16]: Downregulation of CDK1 expression in human MGC803 cells after 24 hrs by Western blot analysis. The following applies: MGC-803. It counts as functional, cell-based. The method, boiled down:
as §3

Series [17] is described as follows: Downregulation of CDK2 expression in human MGC803 cells at 10 to 40 uM after 24 hrs by Western blot analysis. The format is functional, cell-based. The following applies: MGC-803.
The nature of series [18]: Downregulation of cdc25c expression in human MGC803 cells at 10 to 40 uM after 24 hrs by Western blot analysis. It counts as functional, cell-based. To be noted: MGC-803. In a few lines: as §3
The nature of series [19]: Upregulation of p21 expression in human MGC803 cells at 10 to 40 uM after 24 hrs by Western blot analysis. The following applies: MGC-803. It counts as functional, cell-based. The method, boiled down:
as §3

The test system of series [20] is Mus musculus. Nature of the series: Toxicity in ICR mouse xenografted with human HepG2 cells assessed as body weight at 1 mg/kg, iv administered every 2 days measured on day 1 (reference value: 21 +/- 0.89 g). The format is organism-based. The following applies: in vivo, 48 h.
For series [21], the system named is Mus musculus. The series is described as follows: Toxicity in ICR mouse xenografted with human HepG2 cells assessed as body weight at 2 mg/kg, iv administered every 2 days measured on day 1 (reference value: 21 +/- 0.89 g). To be noted: in vivo, 48 h. It counts as organism-based.
Series [22] deals with Mus musculus. Nature of the series: Toxicity in ICR mouse xenografted with human HepG2 cells assessed as body weight at 4 mg/kg, iv administered every 2 days measured on day 1 (reference value: 21 +/- 0.89 g). The format is organism-based. To be noted: in vivo, 48 h.
In series [23] the test system is Mus musculus. Nature of the series: Toxicity in ICR mouse xenografted with HepG2 cells assessed as body weight at 1 mg/kg, iv administered every 2 days measured on day 14 (reference value: 30.10 +/- 2.39 g). The format is organism-based. The following applies: in vivo, 48 h.
Series [24] relates to Mus musculus. Nature of the series: Toxicity in ICR mouse xenografted with HepG2 cells assessed as body weight at 2 mg/kg, iv administered every 2 days measured on day 14 (reference value: 30.10 +/- 2.39 g). To be noted: in vivo, 48 h. It counts as organism-based.
For series [25], the system named is Mus musculus. Nature of the series: Toxicity in ICR mouse xenografted with HepG2 cells assessed as body weight at 4 mg/kg, iv administered every 2 days measured on day 14 (reference value: 30.10 +/- 2.39 g). The format is organism-based. To be noted: in vivo, 48 h.
In series [26] the test system is HepG2. The series is described as follows: Antitumor activity against human HepG2 cells xenografted in ICR mouse assessed as tumor growth inhibition at 4 mg/kg, iv administered every 2 days measured after 14 days relative to control. The format is functional. The following applies: read-out: TGI. In a few lines:
(§4)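 HepG2 xenografts established in ICR mice, then randomized into four groups (n = 10 each). Compound given intravenously every two days; control group received vehicle at 0.4 mL/mouse. Tumors weighed after two weeks (day 14); inhibitory ratio calculated versus vehicle control. Body weights recorded on days 1 and 14.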

Series [27] relates to HepG2. The series is described as follows: Antitumor activity against human HepG2 cells xenografted in ICR mouse assessed as tumor growth inhibition at 1 mg/kg, iv administered every 2 days measured after 14 days relative to control. The format is functional. The following applies: read-out: TGI. In a few lines:
as §4

Series [28] relates to HepG2. The series is described as follows: Antitumor activity against human HepG2 cells xenografted in ICR mouse assessed as tumor growth inhibition at 2 mg/kg, iv administered every 2 days measured after 14 days relative to control. The format is functional. The following applies: read-out: TGI. The method, boiled down: as §4
Series [29] is described as follows: Cell cycle arrest in human MGC803 cells assessed as decrease in cell level at G1 phase after 24 hrs by propidium iodide staining based flow cytometric analysis. It counts as functional. To be noted: MGC-803. The method, boiled down: as §2
The test system of series [30] is HepG2. Nature of the series: Antitumor activity against human HepG2 cells xenografted in iv dosed ICR mouse assessed as tumor retardation effect administered every 2 days measured after 14 days. It counts as functional, organism-based.

The source made the active and inactive calls. The calls are words filed in the database; no cut-off is given here.

A word on the IC50: it is the concentration at which inhibition is half-maximal. Read a low IC50 as inhibition by little substance. In the case of `COc1cc([C@@H]2c3cc4c(cc3C[C@H]3COC(=O)[C@@H]32)OCO4)cc(OC)c1OCC(=O)Nc1ccccc1Cl`, the IC50 in series [1], in series [2] and in [3] was above 10 µM in each case.

Take `COc1cc([C@@H]2c3cc4c(cc3C[C@H]3COC(=O)[C@@H]32)OCO4)cc(OC)c1OCC(=O)Nc1ccccc1[N+](=O)[O-]`: the IC50 in series [1], in [2] and in [3] was above 10 µM each time.

With `COc1cc([C@@H]2c3cc4c(cc3C[C@H]3COC(=O)[C@@H]32)OCO4)cc(OC)c1OCC(=O)Nc1cccc(Cl)c1`, the IC50 worked out at 2.68 µM in series [1], 2.97 µM in series [2] and 1.24 µM in series [3].

`COc1cc([C@@H]2c3cc4c(cc3C[C@H]3COC(=O)[C@@H]32)OCO4)cc(OC)c1OCC(=O)Nc1cccc(F)c1`: the IC50 in series [1], in series [2] and in series [3] was above 10 µM in each case.

Consider `COc1cc([C@@H]2c3cc4c(cc3[C@@H](O[C@@H]3O[C@@H]5CO[C@@H](C)O[C@H]5[C@H](O)[C@H]3O)[C@H]3COC(=O)[C@H]23)OCO4)cc(OC)c1O` [ETOPOSIDE], for which the IC50 in series [1] was 1.7 µM; in series [2] it was 5.62 µM; in series [3] it was above 10 µM.

Take `COc1cc([C@@H]2c3cc4c(cc3C[C@H]3COC(=O)[C@@H]32)OCO4)cc(OC)c1OCC(=O)Nc1c(C)cccc1Cl`: the IC50 is above 10 µM in series [1], above 10 µM in [2] and 6.16 µM in [3].

Regarding `COc1ccc(NC(=O)COc2c(OC)cc([C@@H]3c4cc5c(cc4C[C@H]4COC(=O)[C@@H]43)OCO5)cc2OC)cc1`, the IC50 in series [1], in series [2] and in series [3] was above 10 µM throughout.

Turning to `COc1cc([C@@H]2c3cc4c(cc3C[C@H]3COC(=O)[C@@H]32)OCO4)cc(OC)c1OCC(=O)Nc1ccccc1`, the IC50 in series [1] is above 10 µM; in series [2] it was above 10 µM; in series [3] it was 2.54 µM.

On to `COc1cc([C@@H]2c3cc4c(cc3C[C@H]3COC(=O)[C@@H]32)OCO4)cc(OC)c1OCC(=O)Nc1cccc([N+](=O)[O-])c1`, for which the figures for the IC50 in series [1], in series [2] and in series [3] were 3.2 µM, above 10 µM and 2.82 µM, respectively.

For `COc1cc([C@@H]2c3cc4c(cc3C[C@H]3COC(=O)[C@@H]32)OCO4)cc(OC)c1OCC(=O)Nc1ccccc1F`, the IC50 in series [1] was determined as 2.2 µM; in series [2], 1.08 µM; in [3], 0.22 µM. The Activity in series [4] was found to be 41.9%; in [5], 50.8%; in [6] it was 7.29%; in series [7], 7.22%; in [8], 20.5%; in series [9], 72.3%. The Activity is 1.8% in [10]; 22.7% in series [11]; 75.5% in [12]; “Dose-dependent effect” in series [13]; “Dose-dependent effect” in series [14]; “Dose-dependent effect” in [15]. Also, the Activity entry in series [16] is “Dose-dependent effect”; in [20] it was 20.82 g; in [21], 20.91 g; in series [22], 21.3 g; in series [23], 29.09 g; in [24] it was 28.36 g. In addition, the Activity in [25] was 27.2 g; in series [29], “Dose-dependent effect”; in series [30] it was “Dose-dependent effect”. For the same compound, the outcome in series [17] was inactive. The outcome in [18] and in series [19] was Active. For the same compound, the inhibition in vivo at 4 mg/kg in series [26] came to 45.6%. In addition, the inhibition in vivo at 1 mg/kg in series [27] came out at 6.09%. In series [28], the inhibition in vivo at 2 mg/kg came to 26.6%.

`COc1cc([C@@H]2c3cc4c(cc3C[C@H]3COC(=O)[C@@H]32)OCO4)cc(OC)c1OCC(=O)Nc1ccccc1C`: the IC50 in series [1] is above 10 µM; in series [2], 7.8 µM; in series [3], 4.05 µM.

The values are drawn from ChEMBL document CHEMBL3763137, “Design and synthesis of novel 4'-demethyl-4-deoxypodophyllotoxin derivatives as potential anticancer agents” (Bioorg Med Chem Lett, 2016).
